Laboratory results from ChEMBL document CHEMBL4007449, “Novel multi-substituted benzyl acridone derivatives as survivin inhibitors for hepatocellular carcinoma treatment” (Eur J Med Chem, 2017).

Assays:
HepG2 [1] = experiment: Antitumor activity against human HepG2 cells ectopically xenografted in nude mouse assessed as tumor growth inhibition at 3 mg/kg, ip administered once in 2 days measured after 30 days relative to control; type: functional; details: read-out: TGI
Procedure, shortened: (§1)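 HepG2 cells implanted subcutaneously in the flanks of nude mice, randomised into groups of 5: blank, 5-FU (25 mg/kg) and test compound hydrochloride at 0.33 or 3 mg/kg, given i.p. once every 2 days. Tumour volume and body weight recorded every 2 days. Mice euthanised on day 30; tumours, liver and spleen weighed and organ indices calculated; tumour growth inhibition derived.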

Mus musculus [2] = experiment: Toxicity in nude mouse ectopically xenografted with human HepG2 cells assessed as body weight loss at 0.33 to 3 mg/kg, ip administered once in 2 days measured up to 30 days post dose; type: organism-based; details: in vivo; procedure, shortened: as §1
Mus musculus [3] = experiment: Toxicity in nude mouse ectopically xenografted with human HepG2 cells assessed as effect on normal growth at 0.33 to 3 mg/kg, ip administered once in 2 days measured up to 30 days post dose; type: organism-based; details: in vivo; procedure, shortened: as §1
Mus musculus [4] = experiment: Toxicity in nude mouse ectopically xenografted with human HepG2 cells assessed as effect on normal behavior at 0.33 to 3 mg/kg, ip administered once in 2 days measured up to 30 days post dose; type: organism-based; details: in vivo; procedure, shortened: as §1
Mus musculus [5] = experiment: Toxicity in nude mouse ectopically xenografted with human HepG2 cells assessed as liver weight at 3 mg/kg, ip administered once in 2 days measured after 30 days (reference value: 0.069 to 0.434 g); type: organism-based; details: in vivo, 720 h; procedure, shortened: as §1
Mus musculus [6] = experiment: Toxicity in nude mouse ectopically xenografted with human HepG2 cells assessed as liver weight at 0.33 mg/kg, ip administered once in 2 days measured after 30 days (reference value: 0.069 to 0.434 g); type: organism-based; details: in vivo, 720 h; procedure, shortened: as §1
Mus musculus [7] = experiment: Toxicity in nude mouse ectopically xenografted with human HepG2 cells assessed as liver weight index at 3 mg/kg, ip administered once in 2 days measured after 30 days (reference value: 0.0009 to 0.0187); type: organism-based; details: in vivo, 720 h; procedure, shortened: as §1
Mus musculus [8] = experiment: Toxicity in nude mouse ectopically xenografted with human HepG2 cells assessed as liver weight index at 0.33 mg/kg, ip administered once in 2 days measured after 30 days (reference value: 0.0009 to 0.0187); type: organism-based; details: in vivo, 720 h; procedure, shortened: as §1
Mus musculus [9] = experiment: Toxicity in nude mouse ectopically xenografted with human HepG2 cells assessed as spleen weight at 3 mg/kg, ip administered once in 2 days measured after 30 days (reference value: 0.071 to 0.248 g); type: organism-based; details: in vivo, 720 h; procedure, shortened: as §1
Mus musculus [10] = experiment: Toxicity in nude mouse ectopically xenografted with human HepG2 cells assessed as spleen weight at 0.33 mg/kg, ip administered once in 2 days measured after 30 days (reference value: 0.071 to 0.248 g); type: organism-based; details: in vivo, 720 h; procedure, shortened: as §1
Mus musculus [11] = experiment: Toxicity in nude mouse ectopically xenografted with human HepG2 cells assessed as spleen weight index at 3 mg/kg, ip administered once in 2 days measured after 30 days (reference value: 0.002 to 0.0106); type: organism-based; details: in vivo, 720 h; procedure, shortened: as §1
Mus musculus [12] = experiment: Toxicity in ip dosed nude mouse ectopically xenografted with human HepG2 cells assessed as increase in spleen weight administered once in 2 days measured after 30 days; type: organism-based; details: in vivo, 720 h; procedure, shortened: as §1
Mus musculus [13] = experiment: Toxicity in nude mouse ectopically xenografted with human HepG2 cells assessed as spleen weight index at 0.33 mg/kg, ip administered once in 2 days measured after 30 days (reference value: 0.002 to 0.0106); type: organism-based; details: in vivo, 720 h; procedure, shortened: as §1
HepG2 [14] = experiment: Antiproliferative activity against human HepG2 cells after 48 hrs by MTT assay; type: functional, cell-based; details: HepG2, 48 h
Procedure, shortened: (§2)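 Cells grown in DMEM with 10% FBS at 37 °C, 5% CO2; seeded at 6 × 10^3 cells/well, allowed to attach 12 h, then exposed to compound at final 50, 25, 10, 1 and 0.1 µM for 48 h. MTT (5 mg/mL) added for 4 h, formazan dissolved in DMSO, absorbance read at 490 nm; IC50 taken from the resulting curve.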

MCF7 = experiment: Antiproliferative activity against human MCF7 cells after 48 hrs by MTT assay; type: functional, cell-based; details: MCF7, 48 h; procedure, shortened: as §2
[15] = Antiproliferative activity against human QGY7701 cells after 48 hrs by MTT assay; type: cell-based; details: QGY7701, 48 h; procedure, shortened: as §2
[16] = Selectivity index, ratio of IC50 for human QGY7701 cells to IC50 for human HepG2 cells; type: functional
Procedure, shortened: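 Ratio built from MTT IC50 values: QGY-7701 and HepG2 cells in DMEM/10% FBS, seeded at 6 × 10^3 cells/well, attached 12 h, treated 48 h at final 0.1–50 µM, MTT 4 h, DMSO solubilisation, absorbance at 490 nm.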

Which inhibition in vivo at 3 mg/kg (HepG2 [1]) does the source give for `COc1ccc(CNc2ccc(C(=O)NCCCN(C)C)c3[nH]c4c([N+](=O)[O-])cccc4c(=O)c23)cc1.Cl` here?
Its inhibition in vivo at 3 mg/kg is 54%.

And the Activity (Mus musculus [2])?
Its Activity is “Non-Toxic”.

And the Activity (Mus musculus [3])?
Its Activity is “Non-Toxic”.

What about the Activity (Mus musculus [4]) of the same molecule?
The Activity was “Non-Toxic”.

And the Activity (Mus musculus [5])?
Its Activity is 0.032 to 0.421 g.

What about the Activity (Mus musculus [6]) of the same molecule?
Its Activity is 0.04 to 0.441 g.

And the Activity index (Mus musculus [7])?
Its Activity index is 0.0025 to 0.0198.

What about the Activity index (Mus musculus [8]) of the same molecule?
Its Activity index is 0.0016 to 0.0217.

What about the Activity (Mus musculus [9]) of the same molecule?
Its Activity is 0.084 to 0.344 g.

And the Activity (Mus musculus [10])?
Its Activity is 0.044 to 0.231 g.

What about the Activity index (Mus musculus [11]) of the same molecule?
The Activity index was 0.0042 to 0.0162.

What about the Activity (Mus musculus [12]) of the same molecule?
The Activity was “Dose-dependent effect”.

And the Activity index (Mus musculus [13])?
Its Activity index is 0.0016 to 0.0113.

Which IC50 (HepG2 [14]) does the source give for `COc1ccc(CNc2ccc(C(=O)NCCCN(C)C)c3[nH]c4c([N+](=O)[O-])cccc4c(=O)c23)cc1` here?
Its IC50 is 3.56 µM.

What about the IC50 (MCF7) of the same molecule?
Its IC50 is 4.4 µM.

What about the IC50 [15] of the same molecule?
The IC50 was 40.7 µM.

What about the “Ratio IC50” value [16] of the same molecule?
The value was 11.
